Results: ChEMBL document CHEMBL2380295, “Structure-activity studies on the side chain of a simplified analog of aplysiatoxin (aplog-1) with anti-proliferative activity” (Bioorg Med Chem, 2013)

What was measured:
[1] = Cytotoxicity against human Raji cells assessed as cell viability at 10^-6 M; format: cell-based; conditions: read-out: Activity
[2] = Cytotoxicity against human Raji cells assessed as cell viability at 10^-7 M; format: cell-based; conditions: read-out: Activity
[3] = system: Human gammaherpesvirus 4; test: Induction of EBV-early antigen expressed in human Raji cells at 10^-6 M after 48 hrs by immunofluorescence assay relative to control; format: organism-based; conditions: human gammaherpesvirus 4, raji, 1 µM
In short: (§1)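 Raji B-lymphoblastoid cells (5 × 10^5/mL) in RPMI 1640 with 10% FBS, with 4 mM sodium n-butyrate as synergist and test compound at 10^-7 or 10^-6 M (final DMSO 0.4%). Incubated 48 h at 37 °C under 5% CO2. Smears were stained by indirect immunofluorescence using NPC patient serum and FITC anti-human IgG. At least 500 cells counted; % EA-positive recorded; n = 3, SEM.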

[4] = system: Human gammaherpesvirus 4; test: Induction of EBV-early antigen expressed in human Raji cells at 10^-7 M after 48 hrs by immunofluorescence assay relative to control; format: organism-based; conditions: human gammaherpesvirus 4, raji, 0.1 µM; in short: as §1
[5] = system: PC-3; test: Growth inhibition of human PC3 cells after 48 hrs by sulforhodamine B assay; format: functional; conditions: PC-3, 48 h
In short: (§2)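 Yamori 39-line human cancer panel, NCI method with modifications. Cells plated in RPMI 1640 plus 5% FBS, attached overnight, then exposed 48 h to compound at 10^-8, 10^-7, 10^-6, 10^-5 and 10^-4 M. Sulforhodamine B staining read at 525 nm; % growth = 100[(T−T0)/(C−T0)] from duplicate-point averages, with T0 the time-zero absorbance. GI50 is the concentration giving 50.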

[6] = system: DU-145; test: Growth inhibition of human DU145 cells after 48 hrs by sulforhodamine B assay; format: functional; conditions: DU-145, 48 h; in short: as §2
[7] = system: MKN-74; test: Growth inhibition of human MKN74 cells after 48 hrs by sulforhodamine B assay; format: functional; conditions: MKN-74, 48 h; in short: as §2
[8] = system: MKN-28; test: Growth inhibition of human MKN28 cells after 48 hrs by sulforhodamine B assay; format: functional; conditions: MKN-28, 48 h; in short: as §2
[9] = system: MKN-45; test: Growth inhibition of human MKN45 cells after 48 hrs by sulforhodamine B assay; format: functional; conditions: MKN-45, 48 h; in short: as §2
[10] = system: MKN-7; test: Growth inhibition of human MKN7 cells after 48 hrs by sulforhodamine B assay; format: functional; conditions: MKN-7, 48 h; in short: as §2
[11] = system: St-4; test: Growth inhibition of human St-4 cells after 48 hrs by sulforhodamine B assay; format: functional; conditions: St-4, 48 h; in short: as §2
[12] = Growth inhibition of human MKN1 cells after 48 hrs by sulforhodamine B assay; format: functional; conditions: MKN-1, 48 h; in short: as §2
[13] = Growth inhibition of human RXF631L cells after 48 hrs by sulforhodamine B assay; format: functional; conditions: RXF 631, 48 h; in short: as §2
[14] = system: ACHN; test: Growth inhibition of human ACHN cells after 48 hrs by sulforhodamine B assay; format: functional; in short: as §2
[15] = system: OVCAR-8; test: Growth inhibition of human OVCAR8 cells after 48 hrs by sulforhodamine B assay; format: functional; conditions: OVCAR-8, 48 h; in short: as §2
[16] = system: SK-OV-3; test: Growth inhibition of human SKOV3 cells after 48 hrs by sulforhodamine B assay; format: functional; conditions: SK-OV-3, 48 h; in short: as §2
[17] = system: OVCAR-5; test: Growth inhibition of human OVCAR5 cells after 48 hrs by sulforhodamine B assay; format: functional; conditions: OVCAR-5, 48 h; in short: as §2
[18] = system: OVCAR-3; test: Growth inhibition of human OVCAR3 cells after 48 hrs by sulforhodamine B assay; format: functional; conditions: OVCAR-3, 48 h; in short: as §2
[19] = system: OVCAR-4; test: Growth inhibition of human OVCAR4 cells after 48 hrs by sulforhodamine B assay; format: functional; conditions: OVCAR-4, 48 h; in short: as §2
[20] = system: DMS-114; test: Growth inhibition of human DMS114 cells after 48 hrs by sulforhodamine B assay; format: functional; conditions: DMS-114, 48 h; in short: as §2
[21] = system: LOX IMVI; test: Growth inhibition of human LOXIMVI cells after 48 hrs by sulforhodamine B assay; format: functional; in short: as §2
[22] = system: A549; test: Growth inhibition of human A549 cells after 48 hrs by sulforhodamine B assay; format: functional; conditions: A549, 48 h; in short: as §2
[23] = system: DMS-273; test: Growth inhibition of human DMS273 cells after 48 hrs by sulforhodamine B assay; format: functional; conditions: DMS-273, 48 h; in short: as §2
[24] = system: NCI-H460; test: Growth inhibition of human NCI-H460 cells after 48 hrs by sulforhodamine B assay; format: functional; conditions: NCI-H460, 48 h; in short: as §2
[25] = system: NCI-H226; test: Growth inhibition of human NCI-H226 cells after 48 hrs by sulforhodamine B assay; format: functional; conditions: NCI-H226, 48 h; in short: as §2
[26] = system: NCI-H522; test: Growth inhibition of human NCI-H522 cells after 48 hrs by sulforhodamine B assay; format: functional; conditions: NCI-H522, 48 h; in short: as §2
[27] = system: HCT-116; test: Growth inhibition of human HCT116 cells after 48 hrs by sulforhodamine B assay; format: functional; conditions: HCT-116, 48 h; in short: as §2
[28] = system: NCI-H23; test: Growth inhibition of human NCI-H23 cells after 48 hrs by sulforhodamine B assay; format: functional; conditions: NCI-H23, 48 h; in short: as §2
[29] = system: HCT-15; test: Growth inhibition of human HCT15 cells after 48 hrs by sulforhodamine B assay; format: functional; conditions: HCT-15, 48 h; in short: as §2
[30] = system: KM12; test: Growth inhibition of human KM12 cells after 48 hrs by sulforhodamine B assay; format: functional; conditions: KM12, 48 h; in short: as §2
[31] = system: HT-29; test: Growth inhibition of human HT-29 cells after 48 hrs by sulforhodamine B assay; format: functional; conditions: HT-29, 48 h; in short: as §2
[32] = system: SNB-78; test: Growth inhibition of human SNB78 cells after 48 hrs by sulforhodamine B assay; format: functional; conditions: SNB-78, 48 h; in short: as §2
[33] = Growth inhibition of human HCC2998 cells after 48 hrs by sulforhodamine B assay; format: functional; conditions: HCC 2998, 48 h; in short: as §2
[34] = system: SF-539; test: Growth inhibition of human SF539 cells after 48 hrs by sulforhodamine B assay; format: functional; conditions: SF-539, 48 h; in short: as §2
[35] = system: SNB-75; test: Growth inhibition of human SNB75 cells after 48 hrs by sulforhodamine B assay; format: functional; conditions: SNB-75, 48 h; in short: as §2
[36] = system: SF-295; test: Growth inhibition of human SF295 cells after 48 hrs by sulforhodamine B assay; format: functional; conditions: SF-295, 48 h; in short: as §2
[37] = system: U-251; test: Growth inhibition of human U251 cells after 48 hrs by sulforhodamine B assay; format: functional; conditions: U-251, 48 h; in short: as §2
[38] = system: SF-268; test: Growth inhibition of human SF268 cells after 48 hrs by sulforhodamine B assay; format: functional; conditions: SF-268, 48 h; in short: as §2
[39] = system: MCF7; test: Growth inhibition of human MCF7 cells after 48 hrs by sulforhodamine B assay; format: functional; conditions: MCF7, 48 h; in short: as §2
[40] = system: MDA-MB-231; test: Growth inhibition of human MDA-MB-231 cells after 48 hrs by sulforhodamine B assay; format: functional; conditions: MDA-MB-231, 48 h; in short: as §2
[41] = Growth inhibition of human BSY1 cells after 48 hrs by sulforhodamine B assay; format: functional; conditions: BSY-1, 48 h; in short: as §2
[42] = Growth inhibition of human HBC5 cells after 48 hrs by sulforhodamine B assay; format: functional; conditions: HBC5, 48 h; in short: as §2
[43] = Growth inhibition of human HBC4 cells after 48 hrs by sulforhodamine B assay; format: functional; conditions: HBC4, 48 h; in short: as §2
[44] = Octanol-water partition coefficient, log P of the compound by HPLC analysis; format: physicochemical
In short: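 log P was estimated from HPLC retention, with column dead time measured using unretained formamide.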

[45] = target: T1, Protein kinase C delta type (Homo sapiens, UniProt Q05655); test: Inhibition of [3H]PDBu binding to PKCdelta-C1A domain peptide (unknown origin)
T1 sequence (Q05655 whole entry, the tested form may be a part): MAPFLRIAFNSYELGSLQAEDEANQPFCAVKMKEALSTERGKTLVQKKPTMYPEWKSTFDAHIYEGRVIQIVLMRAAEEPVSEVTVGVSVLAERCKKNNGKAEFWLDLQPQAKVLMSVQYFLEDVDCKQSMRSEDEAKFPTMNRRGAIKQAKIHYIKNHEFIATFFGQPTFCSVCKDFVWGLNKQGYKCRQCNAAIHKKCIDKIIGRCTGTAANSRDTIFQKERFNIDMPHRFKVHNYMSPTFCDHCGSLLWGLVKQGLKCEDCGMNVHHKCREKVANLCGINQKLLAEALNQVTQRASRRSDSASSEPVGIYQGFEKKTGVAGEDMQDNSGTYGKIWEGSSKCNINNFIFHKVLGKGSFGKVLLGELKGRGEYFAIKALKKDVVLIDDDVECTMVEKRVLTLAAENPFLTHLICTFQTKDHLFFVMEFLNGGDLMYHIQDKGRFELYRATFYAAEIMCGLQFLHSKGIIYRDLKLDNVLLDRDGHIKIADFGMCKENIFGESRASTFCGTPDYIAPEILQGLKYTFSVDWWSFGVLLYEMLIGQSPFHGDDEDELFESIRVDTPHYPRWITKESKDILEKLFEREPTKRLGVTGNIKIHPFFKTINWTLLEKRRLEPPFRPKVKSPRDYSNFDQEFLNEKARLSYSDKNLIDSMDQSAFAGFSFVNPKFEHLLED
In short: (§3)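 Competitive [3H]PDBu binding used 14 or 40 nM PKCδ C1 peptide and 20 nM [3H]PDBu (19.6 Ci/mmol), in 50 mM Tris-maleate (pH 7.4 at 4 °C) with 50 µg/mL phosphatidylserine, 3 mg/mL bovine γ-globulin and varied inhibitor concentrations. IC50 was taken as 50% inhibition of specific binding. Ki was derived by the Sharkey–Blumberg method.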

[46] = target: T1, Protein kinase C delta type; test: Inhibition of [3H]PDBu binding to PKCdelta-C1B domain peptide (unknown origin); in short: as §3

SMILES: COc1cccc(CCCC[C@@H]2C[C@@H]3C[C@@]4(O[C@H](CCC4(C)C)CC(=O)O[C@@H](CO)CC(=O)O3)O2)c1
- viability at 1 µM [1]: 60%
- viability at 0.1 µM [2]: 60%
- Activity [3]: 5.2%
- Activity [4]: 2.6%
- GI50 [5]: 12 µM
- GI50 [6]: 13.8 µM
- GI50 [7]: 15.8 µM
- GI50 [8]: 15.1 µM
- GI50 [9]: 9.55 µM
- GI50 [10]: 19.1 µM
- GI50 [11]: 2.51 µM
- GI50 [12]: 11.5 µM
- GI50 [13]: 13.8 µM
- GI50 [14]: 11.5 µM
- GI50 [15]: 17 µM
- GI50 [16]: 16.2 µM
- GI50 [17]: 13.5 µM
- GI50 [18]: 12.6 µM
- GI50 [19]: 15.8 µM
- GI50 [20]: 11 µM
- GI50 [21]: 11 µM
- GI50 [22]: 4.9 µM
- GI50 [23]: 11 µM
- GI50 [24]: 2.57 µM
- GI50 [25]: 11.7 µM
- GI50 [26]: 11.5 µM
- GI50 [27]: 13.5 µM
- GI50 [28]: 13.5 µM
- GI50 [29]: 18.2 µM
- GI50 [30]: 13.8 µM
- GI50 [31]: 11.2 µM
- GI50 [32]: 17.4 µM
- GI50 [33]: 7.94 µM
- GI50 [34]: 10 µM
- GI50 [35]: 14.5 µM
- GI50 [36]: 10.2 µM
- GI50 [37]: 17 µM
- GI50 [38]: 14.1 µM
- GI50 [39]: 16.2 µM
- GI50 [40]: 6.61 µM
- GI50 [41]: 13.8 µM
- GI50 [42]: 18.6 µM
- GI50 [43]: 1.7 µM
- logP [44]: 4.4
- Ki [45]: 0.33 µM
- Ki [46]: 0.0097 µM

SMILES: CO[C@@H](CC[C@H](C)[C@H]1O[C@@]23C[C@H](OC(=O)C[C@H]([C@@H](C)O)OC(=O)C[C@](O)(O2)[C@H](C)CC3(C)C)[C@@H]1C)c1cc(O)ccc1Br [APLYSIATOXIN]
- logP [44]: 5.4

SMILES: CO[C@@H](CC[C@H](C)[C@H]1O[C@@]23C[C@H](OC(=O)C[C@H]([C@@H](C)O)OC(=O)C[C@](O)(O2)[C@H](C)CC3(C)C)[C@@H]1C)c1cccc(O)c1 [DEBROMOAPLYSIATOXIN]
- Ki [45]: 0.0097 µM

SMILES: CCCCCCCCCCCCCC(=O)O[C@@H]1[C@@H](C)[C@@]2(O)[C@@H](C=C(CO)C[C@]3(O)C(=O)C(C)=C[C@@H]23)[C@@H]2C(C)(C)[C@]12OC(C)=O [PHORBOL MYRISTATE ACETATE]
- Activity [3]: 31.5%
- Activity [4]: 29.4%
